Screening results as filed in PubChem.
RBBP9 inh – inhibitors of human serine hydrolase RBBP9. actives 0.2% (n = 220,000). inhibition, % at 7.94 µM. AID 1515. recombinant RBBP9, FP-Rh probe fluorescence polarization;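 active means inhibition above the campaign mean of all tested compounds plus 3 SD, cut at about 14% in these data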;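 further: plate controls were DMSO wells with RBBP9 for no effect and wells lacking RBBP9 protein for full effect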
Target sequence (O75884 whole entry, looked up): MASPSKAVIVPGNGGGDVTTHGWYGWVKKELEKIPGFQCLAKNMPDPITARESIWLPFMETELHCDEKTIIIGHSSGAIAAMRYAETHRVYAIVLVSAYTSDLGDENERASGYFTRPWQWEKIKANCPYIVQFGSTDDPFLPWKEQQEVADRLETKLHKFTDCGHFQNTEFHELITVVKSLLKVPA
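Measured by: FP readout at 525/598 nm; material: recombinant human RBBP9; also added: Serine-hydrolase probe FP-Rh, 375 nM pre-mixing; medium: Tris buffer pH 8.0, NaCl, Pluronic; replication: one well per compound; doses: one concentration, 7.94 µM nominal, 0.794% DMSO; timing: preincubation 30 min plus labeling 45 min at 25 °C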
p97 inhibitor – human p97 ATPase inhibition | P55072 | recombinant p97 ATPase, Kinase-Glo ATP luminescence, 3 h | inhibition, % at 8 µM | actives 0.42% (n = 220,000); in the data active means inhibition above about 15%;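 further: 0% = DMSO vehicle and 100% = wells lacking enzyme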
Wee1 stabilizer – inhibitors of human Wee1 degradation | P30291 | HeLa Luc-Wee1K328M stability, luciferase luminescence; 100% = proteasome inhibitor MG132 effect | reporter increase, % at 5 µM | actives 1.2% (n = 220,000) | AID 1321;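 active means activation above the mean of all tested compounds plus 3 SD, set per screening run, cut at about 8.8% in these data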;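 further: cells exposed to compound for 20 h before luminescence read; 0% = DMSO alone and 100% = MG132 at 30 µM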
zVAD death inh – L929 zVAD cell death inhibition; L929 zVAD necroptosis rescue, ATP luminescence, 24 h; with zVAD 60 µM; AID 1377; actives 0.38% (n = 220,000); viability rescue, % at 10 µM;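 active means activation, scaled between plate controls, above about 75%, limit read from the data; inactive means activation under that limit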;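 further: 0% = zVAD with DMSO and 100% = DMSO alone without zVAD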
TNF necrop inh – blocks TNF-alpha induced death of Jurkat FADD-/- cells | Jurkat FADD-/- TNF necroptosis rescue, ATP luminescence, 24 h; 0 = TNF only, 100 = no-TNF cells | activation (protection from cell death), % at 10 µM | actives 0.068% (n = 220,000) | AID 463075;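 active means activation, meaning protection from cell death, of at least 50% relative to plate controls; inactive means activation below 50%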;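 further: necroptosis triggered by 40 ng/mL TNF-alpha added together with compound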
PfM18AAP inh-1 – PfM18AAP enzyme inhibition; recombinant PfM18AAP, H-Glu-NHMec fluorogenic cleavage; inhibition, % at 7.35 µM; actives 1.2% (n = 290,000);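 active means inhibition above the campaign mean inhibition over all tested compounds plus 3 SD, cut at about 28% in these data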;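 further: 0% = plate median of test compound wells and 100% = 2 mM ZnCl2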
PfM18AAP inh-2 – confirmation of Plasmodium falciparum M18 aspartyl aminopeptidase inhibitors. recombinant PfM18AAP, H-Glu-NHMec fluorogenic cleavage. inhibition, % at 7.35 µM. shares compounds with PfM18AAP inh-1. actives 28% (n = 2,400);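 active means mean inhibition over replicate wells above the hit cutoff set for the earlier primary screen, cut at about 29% in these data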;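 further: 0% = median of test compound wells and 100% = 2 mM ZnCl2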
CTSL1 confirm – Cathepsin L (human) inhibition, confirmation; shares compounds with PfM18AAP inh-1; purified cathepsin L1, Z-Leu-Arg-MCA fluorescence; inhibition, % at 5.96 µM; 2,400 tested, under 10 active;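 active means average inhibition across replicates above the hit cutoff set in the earlier primary screen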;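 further: 0% = median of test compound wells and 100% = Z-Phe-Ala-diazomethylketone 1 µM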
Target sequence (P07711 whole entry, looked up): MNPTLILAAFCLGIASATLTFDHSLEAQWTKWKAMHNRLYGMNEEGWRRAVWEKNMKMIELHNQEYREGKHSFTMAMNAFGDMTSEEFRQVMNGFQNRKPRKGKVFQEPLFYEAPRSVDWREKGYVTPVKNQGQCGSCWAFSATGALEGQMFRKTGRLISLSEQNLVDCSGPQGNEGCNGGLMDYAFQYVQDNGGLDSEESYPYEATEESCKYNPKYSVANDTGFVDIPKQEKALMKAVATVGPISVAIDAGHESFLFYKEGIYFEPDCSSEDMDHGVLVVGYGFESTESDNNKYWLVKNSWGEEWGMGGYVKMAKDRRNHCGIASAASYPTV
* hit, by the source's call; . = not tested or not shown. Compounds with a hit are over-represented: about 2.7% of the library has one in this group of screens.

SMILES	RBBP9 inh	p97 inhibitor	Wee1 stabilizer	zVAD death inh	TNF necrop inh	PfM18AAP inh-1	PfM18AAP inh-2	CTSL1 confirm
O=C1C2CCN(CC2)C1Cc1ccccc1O (stereo unspecified)	0	-2	2	0	-2	-2	.	.
O=C1NC(=O)C(=Cc2ccc(-c3ccc(S(=O)(=O)N4CCOCC4)cc3)o2)C(=O)N1	.	.	.	.	.	-4	.	.
CN1C(=O)C(Cc2ccc3c(c2)OCO3)C(=O)N(C)C1=O	-4	8	2	13	4	34*	0	-3
COC(=O)OCC12CCC(O1)C1(C)C(=O)OCC21 (stereo unspecified)	-3	7	0	0	2	-2	.	.
CCCCNC(=O)NC(C(N)=O)P(=O)(OCC)OCC (stereo unspecified)	-5	6	2	3	1	-5	.	.
COc1ccccc1-n1c(O)c(/C=C2\C=Nc3ccccc32)c(=O)[nH]c1=O	.	.	.	.	.	40*	43*	-9
CCN(CC)C(=O)Cn1cc(/C=C2\C(=O)NC(=O)N(c3ccccc3F)C2=O)c2ccccc21	.	.	.	.	.	35*	-7	-5
NNc1n[nH]c(=S)n1N	-12	0	-2	0	-1	42*	40*	3
Cn1cc(/C=C2\C(=O)NC(=O)N(c3ccccc3)C2=O)c2ccccc21	.	.	.	.	.	35*	39*	1
O=c1c2ccccc2[se]n1-c1ccccc1	-84	1	-1	1	-6	94*	96*	-2
COCCOC(=O)c1c(N)n(Cc2ccc(OC)cc2)c2nc3ccccc3nc12	-7	13	0	-1	-2	35*	-20	10
COc1cc(/C=C2\C(=O)NC(=O)N(c3ccccc3)C2=O)cc(OC)c1O	-5	5	-1	1	1	36*	-39	6
Oc1ccc(CC2CC3CCN2CC3)cc1O (stereo unspecified)	-4	1	0	1	1	57*	28	-4
CC(=O)c1cccc(NC(=O)N2C[C@H]3C[C@@H](C2)c2cccc(=O)n2C3)c1	.	.	.	.	.	-4	.	.
C/C(CC(c1ccccc1)c1c(O)c2ccccc2oc1=O)=N\Nc1ccc([N+](=O)[O-])cc1[N+](=O)[O-] (stereo unspecified)	7	2	5	0	1	36*	-28	-1
O=c1c2ccccc2nc(-c2ccccc2)n1-c1ccccc1	-10	-3	3	0	-2	6	.	.
CC(=O)O[C@]1(C)C(=O)OC/C2=C/CN(C)CCC(OC(=O)[C@@](O)(C(C)O)C[C@H]1C)C2=O (stereo partly specified)	.	.	.	.	.	-8	.	.
COC(=O)C(O)(c1ccc(N=Cc2ccccc2O)c(C)c1)C(F)(F)F (stereo unspecified)	-7	5	-1	0	1	3	.	.
O=C1NC(=O)C(=Cc2ccc(-c3ccc(F)cc3O)o2)C(=O)N1	.	.	.	.	.	51*	58*	0
O=C(Cc1ccccc1)Oc1cccc(-n2cnnn2)c1	-5	5	2	2	0	24	.	.
O=c1oc2ccccc2c(O)c1C(c1ccc([N+](=O)[O-])cc1)c1c(O)c2ccccc2oc1=O	-12	2	-2	2	1	14	.	.
COc1ccc(NC(=O)c2cn(CCC#N)nc2-c2ccc(OC)c(OC)c2)cc1	.	.	.	.	.	-1	.	.
O=C1NC(=O)C(=Cc2ccc(-c3ccc(Cl)cc3)o2)C(=O)N1	.	.	.	.	.	33*	19	-4
C=CCn1cc(C=C2C(=O)NC(=O)NC2=O)c2ccccc21	.	.	.	.	.	54*	33*	-5
CCN1C(=O)NC(=O)/C(=C\c2cn(CC(=O)N3CCCCC3C)c3ccccc23)C1=O (stereo unspecified)	.	.	.	.	.	16	.	.
SMILES	RBBP9 inh	p97 inhibitor	Wee1 stabilizer	zVAD death inh	TNF necrop inh	PfM18AAP inh-1	PfM18AAP inh-2	CTSL1 confirm
CCN(CC)c1ccc(/C=N/c2sc3c(c2C#N)C2CCN3CC2)c(O)c1	-5	2	5	59	3	32*	-37	0
CN1C(=O)C(=Cc2coc3ccccc3c2=O)C(=O)N(C)C1=O	-7	-2	3	0	-4	-3	.	.
C=CCn1c(O)c(C(C)=NCCCN(C)C)c(=O)[nH]c1=O	-7	-4	1	0	1	-3	.	.
CCN(CC)S(=O)(=O)N1CCC(C(=O)N2CCC3(CC2)OCCO3)CC1	1	-5	2	2	2	-9	.	.
O=C1NC(=O)C(=Cc2coc3ccc(O)cc3c2=O)C(=O)N1	6	9	-2	0	-5	39*	19	-1
CC1=C(C(=O)O)N2C(=O)[C@@H](NC(=O)CCCC(=O)O)[C@H]2SC1	10	5	4	0	0	36*	15	3
Cc1ccc(N2C(=O)NC(=O)/C(=C\c3cc(C)n(-c4cc(C(=O)O)cc(C(=O)O)c4)c3C)C2=O)cc1	.	.	.	.	.	19	.	.
CCCCn1c(=O)c(C(=O)Nc2nnc(C(C)C)s2)c(O)c2ccccc21	-3	-3	-4	0	-1	-3	.	.
COc1ccc(-n2c(/C=C/c3ccc(O)c(O)c3)nc3ccccc3c2=O)cc1	.	.	.	.	.	63*	45*	1
CC(C)c1ccc(-n2c(O)c(C=NC(CCS(C)=O)C(=O)O)c(=O)[nH]c2=S)cc1 (stereo unspecified)	-7	-1	6	0	-2	1	.	.
CN(C)CC1CSCCC1(O)c1ccccc1 (stereo unspecified)	-8	2	-1	0	-1	2	.	.
CCc1ccc(N2C(=O)NC(=O)/C(=C\c3cc(C)n(-c4cc(C(=O)O)cc(C(=O)O)c4)c3C)C2=O)cc1	.	.	.	.	.	32*	-22	-1
CC(C)(C)c1ccc(O)c(N=Cc2c(O)ccc3ccccc23)c1	.	.	.	.	.	89*	45*	3
